Results as given in ChEMBL document CHEMBL2062388, “Integrated virtual screening for the identification of novel and selective peroxisome proliferator-activated receptor (PPAR) scaffolds” (J Med Chem, 2012).
Active and inactive are the calls of the source. The calls are words filed in the database; no cut-off is given here.

Assays:
[1] = target: T1, Peroxisome proliferator-activated receptor alpha (Homo sapiens) (UniProt Q07869); test: Displacement of pan-PPAR fluormone from PPARalpha LBD at >= 100 uM by TR-FRET based LanthaScreen assay
T1 sequence (whole entry): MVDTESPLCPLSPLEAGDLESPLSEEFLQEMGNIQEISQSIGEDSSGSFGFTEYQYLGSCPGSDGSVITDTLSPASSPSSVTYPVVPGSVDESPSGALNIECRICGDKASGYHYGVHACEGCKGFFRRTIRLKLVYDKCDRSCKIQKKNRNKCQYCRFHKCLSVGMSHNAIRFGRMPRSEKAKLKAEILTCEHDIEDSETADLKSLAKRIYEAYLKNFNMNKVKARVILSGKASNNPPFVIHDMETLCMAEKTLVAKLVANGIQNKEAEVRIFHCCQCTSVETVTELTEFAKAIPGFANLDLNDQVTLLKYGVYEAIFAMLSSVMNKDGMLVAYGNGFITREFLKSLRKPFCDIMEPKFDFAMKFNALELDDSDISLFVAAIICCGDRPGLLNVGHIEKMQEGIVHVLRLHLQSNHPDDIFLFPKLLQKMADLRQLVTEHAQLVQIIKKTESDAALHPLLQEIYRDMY

[2] = Octanol-water partition coefficient, log P of the compound; assay type: physicochemical
[3] = target: T2, Peroxisome proliferator-activated receptor gamma (Homo sapiens) (UniProt P37231); test: Agonist activity at PPARgamma LBD in human 293H DA cells after 16 hrs by TR-FRET activation reporter assay relative to rosiglitazone; assay type: functional, cell-based
T2 sequence (whole entry): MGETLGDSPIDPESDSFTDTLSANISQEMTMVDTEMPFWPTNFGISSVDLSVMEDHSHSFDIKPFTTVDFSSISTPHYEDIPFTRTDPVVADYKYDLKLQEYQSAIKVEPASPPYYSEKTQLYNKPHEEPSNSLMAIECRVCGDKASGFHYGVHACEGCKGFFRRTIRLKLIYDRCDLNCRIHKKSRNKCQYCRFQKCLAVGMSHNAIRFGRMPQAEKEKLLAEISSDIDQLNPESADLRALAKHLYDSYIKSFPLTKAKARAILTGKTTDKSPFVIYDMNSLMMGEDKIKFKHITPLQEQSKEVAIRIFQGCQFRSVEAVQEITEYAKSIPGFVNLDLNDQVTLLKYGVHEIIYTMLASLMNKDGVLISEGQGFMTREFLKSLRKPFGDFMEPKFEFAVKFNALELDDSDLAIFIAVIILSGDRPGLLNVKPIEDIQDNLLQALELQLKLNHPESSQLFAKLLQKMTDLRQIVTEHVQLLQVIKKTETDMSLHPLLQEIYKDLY
Summary of the method: (§1)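 GeneBLAzer PPARγ 293H DA cells plated at 30 000 cells/well, exposed to compound (0.1 to 10 000 nM; 0.1% DMSO final) for approximately 16 h. LiveBLAzer-FRET B/G substrate loaded for 2 h, then fluorescence read at 460 and 530 nm. […] EC50 from sigmoidal varying-slope fit. Triplicates, at least two independent experiments.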

[4] = target: PPAR delta/gamma (Homo sapiens) (UniProt P37231+Q03181); test: Selectivity ratio of EC50 for PPARdelta LBD to EC50 for PPARgamma LBD
[5] = target: T3, Peroxisome proliferator-activated receptor gamma (Homo sapiens, UniProt P37231); test: Displacement of pan-PPAR fluormone from PPARgamma LBD by TR-FRET based LanthaScreen assay
T3 sequence (P37231 whole entry): T2 sequence (whole entry)

[6] = target: T2, Peroxisome proliferator-activated receptor gamma (Homo sapiens); test: (§2) Agonist activity at PPARgamma LBD in human 293H DA cells after 16 hrs by TR-FRET activation reporter assay; assay type: functional, cell-based; summary of the method: as §1
[7] = target: T3, Peroxisome proliferator-activated receptor gamma; test: as §2; assay type: functional, cell-based; summary of the method: as §1
[8] = target: T3, Peroxisome proliferator-activated receptor gamma; test: Binding affinity to PPARgamma LBD by fluorescence polarization based competitive binding assay
[9] = target: T4, Peroxisome proliferator-activated receptor delta (Homo sapiens, UniProt Q03181); test: Displacement of pan-PPAR fluormone from PPARdelta LBD by TR-FRET based LanthaScreen assay
T4 sequence (Q03181 whole entry): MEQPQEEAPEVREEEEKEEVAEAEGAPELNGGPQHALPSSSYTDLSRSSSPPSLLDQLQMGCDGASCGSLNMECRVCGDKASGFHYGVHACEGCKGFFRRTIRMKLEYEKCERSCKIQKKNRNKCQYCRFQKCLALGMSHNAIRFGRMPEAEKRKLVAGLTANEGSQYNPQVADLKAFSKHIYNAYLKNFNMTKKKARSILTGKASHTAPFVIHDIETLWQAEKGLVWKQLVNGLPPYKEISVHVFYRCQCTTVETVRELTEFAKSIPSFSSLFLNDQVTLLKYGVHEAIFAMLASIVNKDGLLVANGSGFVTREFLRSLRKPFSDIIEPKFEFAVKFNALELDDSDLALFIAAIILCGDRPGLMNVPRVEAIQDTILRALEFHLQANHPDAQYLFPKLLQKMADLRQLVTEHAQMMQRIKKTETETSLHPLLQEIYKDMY

[10] = target: T5, Peroxisome proliferator-activated receptor alpha (Homo sapiens, UniProt Q07869); test: Displacement of pan-PPAR fluormone from PPARalpha LBD by TR-FRET based LanthaScreen assay
T5 sequence (Q07869 whole entry): T1 sequence (whole entry)

[11] = target: T2, Peroxisome proliferator-activated receptor gamma (Homo sapiens); test: Binding affinity to PPARgamma LBD at >= 100 uM by fluorescence polarization based competitive binding assay
[12] = target: T2, Peroxisome proliferator-activated receptor gamma (Homo sapiens); test: Displacement of pan-PPAR fluormone from PPARgamma LBD at >= 100 uM by TR-FRET based LanthaScreen assay
Homo sapiens = species: Homo sapiens; test: Selectivity ratio of EC50 for PPARalpha LBD to EC50 for PPARgamma LBD

For `CN(CCOc1ccc(CC2SC(=O)NC2=O)cc1)c1ccccn1` (stereo unspecified) [ROSIGLITAZONE], the inhibition [1] was “inactive” and the logP [2] was 2.62.

With `CCOC(=O)c1sc(N2C(=O)C(O)=C(C(=O)c3cccs3)C2c2ccc(C)o2)nc1C` (stereo unspecified) the Emax [3] was 77.5%, the Ratio EC50 [4] was 10.8 and the EC50 [5] was 2400 nM. For the same compound, the inhibition [1] was “inactive”, the Activity [6] was “Dose-dependent effect” and the EC50 [7] was 594 nM. It also gave an EC50 [8] of 2400 nM, an EC50 [9] of 26000 nM and a logP [2] of 2.39.

Compound `CN(CCOc1ccc(C[C@H](Nc2ccccc2C(=O)c2ccccc2)C(=O)O)cc1)c1ccccn1` has a logP [2] of 5.23.

With `Cc1cc(SCc2sc(-c3ccc(C(F)(F)F)c(F)c3)nc2C)ccc1OCC(=O)O` the EC50 ([10]; read-out: EC50) was 920 nM, the logP [2] was 5.95 and the inhibition [11] was “inactive”. The inhibition [12] was “inactive”.

With `CC(C)(Sc1ccc(CCN(CCCCC2CCCCC2)C(=O)NC2CCCCC2)cc1)C(=O)O` [GW7647] the logP [2] was 8.02, the inhibition [11] was “inactive” and the inhibition [12] was “inactive”.

With `O=C1NC(=S)NC(=O)C1=Cc1ccc(OCc2ccccc2)c(Cl)c1` the Emax [3] was 91.6%, the EC50 [10] was “Not Active” and the EC50 [5] was 215 nM. For the same compound, the Activity [6] was “Dose-dependent effect”, the EC50 [7] was 467 nM and the EC50 [8] was 325 nM. For the same compound, the logP [2] was 3.11.

Compound `O=C(Nn1cc([N+](=O)[O-])cn1)c1cccc(COc2ccc(Br)cc2)c1` has an Emax [3] of 68.7%, an EC50 ([10]; read-out: EC50) of 11400 nM and a Ratio EC50 [4] of 4. For the same compound, the EC50 [5] was 5450 nM, the Activity [6] was “Dose-dependent effect” and the EC50 [7] was 682 nM. The EC50 [8] was 5450 nM, the Ratio EC50 (Homo sapiens) was 2 and the EC50 [9] was 21000 nM. For the same compound, the logP [2] was 3.71.
